Test results reported in ChEMBL document CHEMBL4513216, “Probing the Open Global Health Chemical Diversity Library for Multistage-Active Starting Points for Next-Generation Antimalarials” (ACS Infect Dis, 2020).

Assay: Toxicity liver stage against HepG2, at 10uM
Assay type: cell-based
Parameters: test concentration 10 uM, cell line HepG2-A16-CD81EGFP
Conditions: human, HepG2-A16-CD81EGFP cells; read-out: INHIBITION
In short: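 Uninfected HepG2-A16-CD81EGFP cells, 3 × 10^3 per well, 1536-well, plated on prespotted compound at 10 μM final, parasite-free screening media added to match infected plates; puromycin 10 μM positive, DMSO 0.5% negative; run in parallel with 48 h PbLuc assay at 37 °C, 5% CO2; viability by CellTiter-Glo luminescence, normalized to controls.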

| Structure (SMILES) | cytotoxicity at 10 µM |
| --- | --- |
| CC(CNC(=O)c1ccon1)Oc1cccc(Br)c1 (stereo unspecified) | -1.52% |
| CC(C)c1nnc(CN(C)C(c2ccccc2)c2ccc(F)cc2)o1 (stereo unspecified) | 15.5% |
| CC(=O)N1CCCN(C(=O)c2ccc(Sc3ccccn3)cc2)CC1 | 10.9% |
| Cc1cc(OC(F)F)c(C(=O)N2CCC(N(C)C)CC2)s1 | 6.9% |
| Cc1csc(CNc2cnn(C(C)C)c2)n1 | 9.45% |
| CC(CNC1CCN(Cc2ccncc2)CC1)c1ccc(F)cc1F (stereo unspecified) | -9.73% |
| CCc1ccc(C(=O)NCCCC2(C3OCCO3)CCOCC2)cc1 | 15.6% |
| Cc1ccc(NC(=O)NCCc2ccncc2C)c(N(C)C)n1 | 12.9% |
| CC(C)NC(=O)C1CCN(C(C)C(=O)N2CCc3sccc3C2)CC1 (stereo unspecified) | 5.52% |
| COCCN1CCN(S(C)(=O)=O)Cc2cccnc21 | 5.7% |
| O=C(c1ccco1)N1CCO[C@@H]2CNCC[C@@H]2C1 | -75.2% |
| Cc1ncnc2c1CCN(C(=O)c1cccn1C)CC2 | -75.1% |
| O=C(NCCNc1cccnc1)C(c1cccnc1)N1CCCC1 (stereo unspecified) | 4.11% |
| O=C1CCC2(CCCN(C(=O)C3CCCC3)C2)CN1CCc1c[nH]cn1 (stereo unspecified) | -0.699% |
| CC(C)c1nc(CN(C)C(=O)CCS(=O)(=O)c2ccccc2)no1 | -20.3% |
| Cc1ncsc1CCN(C)C(=O)c1ccc(Cn2cnnn2)cc1 | -9.17% |
| CCC(OC)C(=O)NCC1CCN(c2cnn(C)c(=O)c2)CC1 (stereo unspecified) | 7.35% |
| CN1CC2(CCCN(C(=O)c3cnc4ccc(F)cc4c3O)C2)OC1=O (stereo unspecified) | 6.25% |
| Cc1ccc(CN2CCN(Cc3cc(C)n[nH]3)CC2CCO)cc1 (stereo unspecified) | 1.13% |

| Structure (SMILES) | cytotoxicity at 10 µM |
| --- | --- |
| COc1ccc(Cl)cc1C(=O)N1C[C@H](C(C)C)[C@@H](N)C1 | 1.17% |
| OC1CCN(CCCn2ccnc2-c2c[nH]cn2)CC1 | -1.57% |
| O=c1c(CN2CCOCC2)coc2ccc(Cl)cc12 | -3.73% |
| COCCn1ccnc1C1CCCN(c2ncnc3c(C)csc23)C1 (stereo unspecified) | 2.57% |
| OCc1ccc(CN2CCC(n3cc(-c4ccc(F)cc4)nn3)CC2)o1 | 5.54% |
| O=C(c1cnc(C2CC2)nc1O)N1CCN(Cc2ccccc2F)CC1 | -1.83% |
| Cn1c(Cn2ccnc2)nnc1C1CCCN(CC(C)(C)C)C1 (stereo unspecified) | 3.89% |
| C/C=C(\C)CN1C[C@H](c2cccc(OC)c2)[C@@H](N)C1 | 3.49% |
| CCC(=O)NCc1ccc(N2CCCCC2)cc1 | -6.89% |
| CCC(O)CNC(=O)C1(N(C)Cc2ccccc2)Cc2ccccc2C1 (stereo unspecified) | 7.62% |
| Cc1nc(O)c2nnn(C[C@H]3CCCN3C(=O)CCC3CCCC3)c2n1 | 5.02% |
| Cc1nc(CN2CCCC(c3cc(C(N)=O)[nH]n3)C2)oc1C (stereo unspecified) | -31.2% |
| CCC1c2ccsc2CCN1C(=O)NCc1ccnc(N(C)C)c1 (stereo unspecified) | -11.9% |
| CS(=O)(=O)NCC1CCCN(C(=O)CCCc2ccccc2)C1 (stereo unspecified) | -2.78% |
| Cc1nc(C)n(CC2CCCN(CC(=O)Nc3ccncc3)C2)n1 (stereo unspecified) | -5.75% |
| Cc1cc(NC(=O)NCC(CC(C)C)N2CCOCC2)n(C)n1 (stereo unspecified) | -15% |
| Cc1ccc(-c2nc(CN3CCCC3Cn3cncn3)co2)cc1 (stereo unspecified) | -7.29% |
| CC(O)CN1CCN(C(=O)c2cccn2Cc2ccccc2)CC1 (stereo unspecified) | -8.87% |
| CCn1c(CNCC2CCCN2c2cccnn2)nc2ccccc21 (stereo unspecified) | -10.2% |

| Structure (SMILES) | cytotoxicity at 10 µM |
| --- | --- |
| O=C(NCCNc1ncccn1)N1CCCC1 | -12.8% |
| O=C(NCc1cccnc1-n1cncn1)c1ccc2c(c1)CCO2 | -14.2% |
| Cc1ncc(C(=O)NCCNc2ncccc2C#N)s1 | -8.18% |
| Cc1nc(CN(C)C2CCN(CCCOc3ccc(F)cc3)C2)no1 (stereo unspecified) | -8.27% |
| CCc1nc(CN(C)C2CCN(CCOc3ccccc3)C2)no1 (stereo unspecified) | -34.6% |
| CCn1c(CN2CCCN(C(=O)OC)CC2)nc2c(F)cccc21 | -8.6% |
| O=C(Cc1ccc2c(c1)OCCO2)NC1CCCC1 | -3.07% |
| Fc1ccc(-c2nnc(CN3CCn4c(nnc4C4CC4)C3)o2)cc1 | 0.577% |
| Cc1ccc(-c2nc(CN3CCc4nn(C)c(=O)cc4C3)co2)cc1 | -11.6% |
| Cn1ccnc1N1CCN(C(=O)Cc2ccc(F)cc2)CC1 | 4.73% |
| CCN1CCn2c(C)cnc2C12CCN(C(=O)CC(C)C)CC2 | -5.93% |
| Cc1cccc(CN2CC[C@H]3[C@H]2CCN3C(=O)c2cnn(C)c2)n1 | 14.4% |
| CCOC(=O)[C@]12CCCN(Cc3ccco3)C[C@H]1CN(CCN(C)C)C2 | -17.9% |
| COCc1cnc2n1CCN(Cc1cccnc1)C2C (stereo unspecified) | -8.79% |
| CCC(=O)N1CC[C@H]2[C@H](C[C@@H](CN3CCCC3)N2c2nccs2)C1 | 10.2% |
| CO[C@H]1CCN(C(=O)c2ccsc2)[C@@H]2CN(CC3CC3)C[C@H]12 | 1.64% |
| CN(C)CCN1CCC2(CCN(C(=O)c3cccc(F)c3)CC2)C1=O | -6.19% |
| CS(=O)(=O)N1C[C@@H]2C[C@H](C(=O)N3CCOCC3)[C@H](C1)O2 | -2.92% |
